# According to paper PMC3464052 (Journal of medicinal chemistry, 2012):
# Like-named read-outs stand apart in the source and are kept apart here.
# What was measured:
# [1] = target: T1, human α4β2-nAChRs (Homo sapiens, UniProt P17787+P43681); conditions: cited from earlier work
# [2] = test system: mice; assay: SmartCube automated behavioral signature; type: in vivo, mouse; conditions: i.p., 15 min before testing
# [3] = target: Ct-AChBP (Capitella teleta, UniProt I6L8L2); assay: biochemical; type: binding
# [4] = 1 h incubation, starting concentration 1 μM; ref [16]; cited from earlier work
# [5] = target: T1, human α4β2-nAChRs; assay: 86Rb+ ion flux assay, SH-EP1 cells; type: cell-based; conditions: mixture of HS and LS α4β2-nAChRs
# Procedure, shortened: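 Human α4β2-nAChRs stably expressed in SH-EP1 cells, as a mixture of high- and low-sensitivity forms. Agonist responses are expressed relative to a maximally efficacious concentration of the full agonist carbamylcholine. Inactivation of function is measured after a 10 min pre-exposure to test compound. Concentration-response curves are fitted by semi-logarithmic nonlinear regression.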
# [6] = test system: mice; assay: Mouse forced swim test; type: in vivo
# [7] = target: α4β2-nAChR (Rattus norvegicus, UniProt P09483+P12390); assay: [3H]epibatidine binding competition, heterologously expressed α4β2-nAChR; conditions: from Ki values
# [8] = Liver microsome stability, mouse; type: in vitro ADME; conditions: mouse liver microsomes, 1 h, 2 μM
# [9] = Liver microsome stability, rat; type: in vitro ADME; conditions: rat liver microsomes, 1 h, 2 μM
# [10] = Liver microsome stability, dog; type: in vitro ADME; conditions: dog liver microsomes, 1 h, 2 μM
# [11] = Liver microsome stability, human; type: in vitro ADME; conditions: human liver microsomes, 1 h, 2 μM
# [12] = intraperitoneally, 3 or 10 mg/kg
compound,measurement,setting,value
"CN1CCC[C@H]1c1cccnc1 [compound 1, nicotine, reference compound]",Agonism Hill slope,[1],1.0±0.1
same,Inactivation Hill Slope,[1],−0.8±0.09
OCC[C@H]1C[C@@H]1c1cncc(OC[C@@H]2CCN2)c1 [compound 5],SmartCube behavioral signature,[2],signature of activity suggesting potential antidepressant-like effect
same,Agonism Efficacy at HS,"[1]; HS α4β2-nAChR, extrapolated using sazetidine-A as full agonist, ref [16]",92±6%
same,Inactivation Efficacy,"[1]; mixture of HS and LS, ref [16]",62±1%
same,Agonism Hill slope,[1]; ref [16],1.0±0.4
same,Inactivation Hill Slope,[1]; ref [16],−1.4±0.2
CNC(=O)OCC[C@H]1C[C@@H]1c1cncc(OC[C@@H]2CCN2)c1 [compound 6],Ki,[3],22 ± 3 nM
same,SmartCube behavioral signature,[2],signature of activity suggesting potential antidepressant-like effect
same,tested compound remained unchanged,[4],98%
"CC[C@H]1C[C@@H]1c1cncc(OC[C@@H]2CCN2)c1.O=C(O)C(F)(F)F [compound 10, 3-[(2(S)-Azetidinyl)methoxy]-5-((1S,2S)-2-ethylcyclopropyl)pyridine Trifluoroacetate]",Agonism Hill slope,[5],1.1±0.2
same,Inactivation Hill Slope,[5],−1.1±0.3
same,SmartCube behavioral signature,[2],signature of activity suggesting potential antidepressant-like effect
same,effect in the forced swim test,[6]; [12],no significant effect
"FCC[C@H]1C[C@@H]1c1cncc(OC[C@@H]2CCN2)c1.O=C(O)C(F)(F)F [compound 12, 3-[(2(S)-Azetidinyl)methoxy]-5-[(1S,2R)-2-(2-fluoroethyl)cyclopropyl]pyridine Trifluoroacetate]",selectivity for α4β2- over α3β4-nAChRs,[7],greater than 16000 fold
same,Agonism Hill slope,[5],1.3±0.5
same,Inactivation Hill Slope,[5],−1.2±0.4
same,SmartCube behavioral signature,[2],signature of activity suggesting potential antidepressant-like effect
same,effect in the forced swim test,[6]; intraperitoneally or orally,antidepressant-like effect
same,minimal dose with significant reduction in immobility,[6]; intraperitoneally or orally,3 mg/kg
same,compound remained unchanged,[8],no less than 98%
same,compound remained unchanged,[9],no less than 98%
same,compound remained unchanged,[10],no less than 98%
same,compound remained unchanged,[11],no less than 98%
"FC(F)C[C@H]1C[C@@H]1c1cncc(OC[C@@H]2CCN2)c1.O=C(O)C(F)(F)F [compound 13, 3-[(2(S)-Azetidinyl)methoxy]-5-[(1S,2R)-2-(2,2-difluoroethyl)cyclopropyl]pyridine Trifluoroacetate]",selectivity for α4β2- over α3β4-nAChRs,[7],greater than 16000 fold
same,Agonism Hill slope,[5],1.4±0.4
same,Inactivation Hill Slope,[5],−1.1±0.3
same,SmartCube behavioral signature,[2],signature of activity suggesting potential antidepressant-like effect
same,effect in the forced swim test,[6]; [12],no significant effect
"CN[C@H]1CC[C@@H](c2ccc(Cl)c(Cl)c2)c2ccccc21 [sertraline, reference compound]",effect on immobility in the forced swim test,"[6]; positive control, 20 mg/kg",expected decrease in immobility
